From ChEMBL document CHEMBL1134320, “Structure of protein tyrosine phosphatase 1B in complex with inhibitors bearing two phosphotyrosine mimetics” (J Med Chem, 2001)

Columns and labels:
[1] = molecular target: T1, Tyrosine-protein phosphatase non-receptor type 4 (Homo sapiens) (UniProt P29074); assay: Inhibitory activity against Protein tyrosine phosphatase PTPmeg-1 at 500 uM
T1 sequence (whole entry): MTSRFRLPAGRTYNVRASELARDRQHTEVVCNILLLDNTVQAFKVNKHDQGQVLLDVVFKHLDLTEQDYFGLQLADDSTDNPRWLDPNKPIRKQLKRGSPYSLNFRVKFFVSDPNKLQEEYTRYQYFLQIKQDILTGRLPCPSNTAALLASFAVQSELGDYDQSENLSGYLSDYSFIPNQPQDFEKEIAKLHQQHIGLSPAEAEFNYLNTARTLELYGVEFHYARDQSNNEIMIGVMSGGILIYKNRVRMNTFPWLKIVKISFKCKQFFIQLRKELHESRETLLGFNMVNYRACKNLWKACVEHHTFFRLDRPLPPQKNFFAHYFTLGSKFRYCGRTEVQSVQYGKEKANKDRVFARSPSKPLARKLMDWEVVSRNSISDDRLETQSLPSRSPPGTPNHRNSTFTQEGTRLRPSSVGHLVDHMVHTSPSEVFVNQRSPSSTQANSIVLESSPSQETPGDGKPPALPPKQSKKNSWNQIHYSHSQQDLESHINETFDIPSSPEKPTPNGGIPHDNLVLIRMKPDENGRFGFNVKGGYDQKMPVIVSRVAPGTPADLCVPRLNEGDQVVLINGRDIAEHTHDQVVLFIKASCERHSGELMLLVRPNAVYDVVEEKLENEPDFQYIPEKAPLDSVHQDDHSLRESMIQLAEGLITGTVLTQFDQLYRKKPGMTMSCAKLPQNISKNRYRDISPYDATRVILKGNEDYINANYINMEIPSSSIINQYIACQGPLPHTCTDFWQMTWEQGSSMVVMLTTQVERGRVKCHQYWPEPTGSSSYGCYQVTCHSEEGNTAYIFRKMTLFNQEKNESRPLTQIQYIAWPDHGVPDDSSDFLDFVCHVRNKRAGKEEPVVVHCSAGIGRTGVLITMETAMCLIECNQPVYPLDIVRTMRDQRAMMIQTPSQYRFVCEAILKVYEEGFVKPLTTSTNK
How it was run: (§1)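 Percent inhibition was measured at the single inhibitor concentration given in the line, using the FDP fluorogenic substrate at about each enzyme's KM. For CDC25a, flag-tagged protein was made in Sf9 cells (moi 5, 27 °C, 72 h) and purified on anti-flag resin to over 80% purity.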

[2] = molecular target: T1, Tyrosine-protein phosphatase non-receptor type 4 (Homo sapiens); assay: Inhibitory activity against Protein tyrosine phosphatase PTPmeg-1 at 380 uM; how it was run: as §1
[3] = molecular target: T2, M-phase inducer phosphatase 1 (Homo sapiens) (UniProt P30304); assay: Inhibitory activity against Protein tyrosine phosphatase cell division cycle 25A at 250 uM; how it was run: as §1
T2 sequence (whole entry): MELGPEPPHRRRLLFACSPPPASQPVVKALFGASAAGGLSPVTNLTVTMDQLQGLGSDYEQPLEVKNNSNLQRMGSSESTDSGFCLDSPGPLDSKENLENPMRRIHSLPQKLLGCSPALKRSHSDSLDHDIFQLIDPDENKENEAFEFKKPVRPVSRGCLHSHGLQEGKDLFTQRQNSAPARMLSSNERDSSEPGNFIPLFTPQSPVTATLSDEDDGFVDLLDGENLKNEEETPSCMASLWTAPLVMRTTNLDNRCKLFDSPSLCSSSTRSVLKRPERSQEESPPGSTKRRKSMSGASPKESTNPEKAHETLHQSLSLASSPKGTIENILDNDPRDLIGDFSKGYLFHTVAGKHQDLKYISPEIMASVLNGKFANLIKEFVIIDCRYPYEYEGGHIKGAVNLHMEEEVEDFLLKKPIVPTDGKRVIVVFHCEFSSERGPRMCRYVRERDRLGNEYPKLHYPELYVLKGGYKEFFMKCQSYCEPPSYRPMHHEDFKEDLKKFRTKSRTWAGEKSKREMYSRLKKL

[4] = molecular target: T1, Tyrosine-protein phosphatase non-receptor type 4 (Homo sapiens); assay: Inhibitory activity against Protein tyrosine phosphatase PTPmeg-1 at 250 uM; how it was run: as §1
[5] = molecular target: T2, M-phase inducer phosphatase 1 (Homo sapiens); assay: Inhibitory activity against Protein tyrosine phosphatase cell division cycle 25A at 250 uM

**Q.** With `O=P(O)(O)C(F)(F)c1ccc(COc2ccccc2OCc2ccc(C(F)(F)P(=O)(O)O)cc2)cc1` as the molecule, how does the inhibition [1] read?
**A.** 30%

**Q.** `O=P(O)(O)C(F)(F)c1ccc(COc2cccc(OCc3ccc(C(F)(F)P(=O)(O)O)cc3)c2)cc1` was tested. Which inhibition [2] did it give?
**A.** 30%

**Q.** Which results are given for `O=P(O)(O)C(F)(F)c1ccc(COCCOCc2ccc(C(F)(F)P(=O)(O)O)cc2)cc1`?
**A.** inhibition [3]: 13%; inhibition [4]: 2%

**Q.** `O=P(O)(O)C(F)(F)c1ccc(CCCCc2ccc(C(F)(F)P(=O)(O)O)cc2)cc1` was tested. Which inhibition [5] did it give?
**A.** 16%

**Q.** And the inhibition [4]?
**A.** 9%
